From paper PMC3480690 (The Open Medicinal Chemistry Journal, 2012) come the findings set out here.

The test system of this test is MCF-7 cells. Nature of the test: MTT assay, cytotoxicity on MCF-7 cells. In kind it is cell-based. To be noted: Homo sapiens, MCF7, 24 h, read-out: MTT assay IC50. The method in brief:
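Human breast cancer MCF-7 cells grown in DMEM with 10% FBS, penicillin and streptomycin at 37°C, 5% CO2. 10000 cells per well were seeded, cultured overnight, then exposed to test compound (1-200 µM) for 24 h. MTT at 0.5 mg/ml final was added for 3 h at 37°C. Formazan was dissolved in DMSO and read at 545 nm (630 nm reference). IC50 was taken from concentration-growth inhibition curves.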
In general terms: Formazan colour is commonly taken as a measure of viable cells.

By IC50 is commonly meant the concentration at which inhibition is half-maximal. As to `Cc1ccc(-c2cc(C(F)(F)F)nn2-c2ccc(S(N)(=O)=O)cc2)cc1` [Celecoxib], the IC50 amounted to 87.7 µM.
